Experimental data as given in article PMC3690275 (Journal of medicinal chemistry, 2013).

Key:
[1] = test system: STAT1; type: cell-based, rat; details: co-treatment with IFN-γ, 30 min, immunofluorescence imaging
[2] = test system: INS-1E β-cells; assay: caspase-3/7 assay in INS-1E β-cells; type: cell-based, rat
How it was run: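 Rat INS-1E β-cells co-treated with a cytokine mixture and the test compound over a dose range; caspase-3/7 activity read after 48 h. IC50 is fitted from triplicate dose-responses. Maximum activity is expressed as % rescue from cytokine-induced caspase-3/7 activation. For the cytokine-optimization runs, values are the mean ± standard error of three independent experiments with six replicates each.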

[3] = thermodynamic solubility assay; type: physicochemical; details: PBS pH 7.4, relative to compound 1

| fold increase in solubility compared to 1 [3] [fold] | Compound | effect on IFN-γ-induced nuclear localization of STAT1 [1] | other results |
| --- | --- | --- | --- |
| – | C[C@@H]1CN([C@@H](C)CO)C(=O)c2cccc(NC(=O)Nc3cccc4cccnc34)c2O[C@H]1CN(C)S(=O)(=O)c1ccc2c(c1)OCCO2 [Compound 7i, N-(((2R,3R)-5-((S)-1-hydroxypropan-2-yl)-3-methyl-6-oxo-10-(3-(quinolin-8-yl)ureido)-3,4,5,6-tetrahydro-2H-benzo[b][1,5]oxazocin-2-yl)methyl)-N-methyl-2,3-dihydrobenzo[b][1,4]dioxine-6-sulfonamide] | nearly abolished this nuclear localization of STAT1 | – |
| – | C[C@@H]1CN([C@@H](C)CO)C(=O)c2cccc(NC(=O)Nc3cccc4ccccc34)c2O[C@H]1CN(C)S(=O)(=O)c1ccc2c(c1)OCCO2 [Compound 1] | nearly abolished this nuclear localization of STAT1 | protective effect in the caspase assay ([2]; condition A: standard concentrations of cytokines): small protective effect; rescue efficacy in the caspase assay ([2]; condition B: IL-1β and TNF-α lowered 20- and 10-fold, IFN-γ increased 4-fold): higher rescue efficacy; reduction of caspase activity ([2]; condition C (IFN-γ 500 ng/mL), INS-1E β-cells, 48 h): 74% |
| 1400 | C[C@@H]1CN([C@@H](C)CO)C(=O)c2cccc(NC(=O)Nc3cccc4ncccc34)c2O[C@H]1CN(C)S(=O)(=O)c1ccc2c(c1)OCCO2 [Compound 7f] | – | – |
| 110 | C[C@@H]1CN([C@@H](C)CO)C(=O)c2cccc(NC(=O)N(C)c3cccc4ccccc34)c2O[C@H]1CN(C)S(=O)(=O)c1ccc2c(c1)OCCO2 [Compound 7b] | – | – |
| – | C[C@@H]1CN([C@@H](C)CO)C(=O)c2cccc(NC(=O)NCc3cccc4ccccc34)c2O[C@H]1CN(C)S(=O)(=O)c1ccc2c(c1)OCCO2 [Compound 7a] | did not inhibit nuclear translocation of STAT1 | activity in the caspase assay (in words) ([2]; INS-1E β-cells): inactive |
